Assay results: paper PMC7305985 (Molecular cell, 2020)
Numbering of substitutions follows the chain as printed. Numbers in names are those of the source. Each block holds one molecule with its values, some of them ahead of it.

Assays:
[1] = system: mono-nucleosomes; assay: Nucleosome binding assay; parameters: species or system Human; details: relative to WT KAP1; overnight 4°C, pH 7.5; Figure 5E
How it was run: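 GST-tagged protein, expressed in bacteria (0.1 mM IPTG, 3 hr, 37°C), was used at 2 µg with 2 µg recombinant biotinylated mono-nucleosomes. Pulldown was on StrepTactin agarose for 1 hr, with 4 washes and boiling elution. 5% input and 20% eluate were blotted with anti-GST 1:5000.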

[2] = system: KAP1 target genes in shKAP1 HCT116 cells; assay: Reconstitution assay, RT-qPCR of KAP1 target genes; format: cell-based; details: shKAP1 HCT116, 48 hr; relative to shNT+GFP, normalized to RPL19, n=3; Figure 5H
[3] = system: KAP1 target gene promoters; assay: FLAG ChIP-qPCR of reconstituted KAP1 proteins; format: cell-based; details: shKAP1 HCT116, FLAG ChIP-qPCR, % Input, n=3; Figures 5I, 6F
How it was run: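 Epitope-tagged KAP1 was re-expressed in shKAP1 HCT116 cells by 1 µg plasmid transfection over 48 hr. Anti-FLAG ChIP used 0.5% formaldehyde crosslinking (10 min) and 150 mM glycine quench. Beads were washed 4 times with each of RIPA, low-salt, high-salt, LiCl and TE buffers. Elution was 30 min at 65°C, de-crosslinking 4 hr at 65°C with proteinase K, and read-out was qPCR.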

reduction of KAP1's ability to interact with mono-nucleosomes [1]: ~ 80%
B1: E662/3A: KAP1 PHD point mutant E662/E663 to A; GST-PHD-BD or FLAG-tagged KAP1 (protein)
chain: PGGGPGTLDDSATICRVCQKPGDLVMCNQCEFCFHLDCHLPALQDVPGAAWSCSLCHVLPDLKEEDGSLSLDGADSTGVVAKLSPANQRKCERVLLALFCHEPCRPLHQLATDSTFSLDQPGGTLDLTLIRARLQEKLSPPYSSPQEFAQDVGRMFKQFNKLTEDKADVQSIIGLQRFFETRMNEAFGDTKFSAVLVEPPPMSLPGAGLSSQELSGGPGDGP
modifications: left off: GST, N-terminal, kept
restoration of KAP1 target gene expression (WT and point mutants) [2]: but not E662/3A, restored KAP1 target gene expression
localization to KAP1 target gene promoters [3]: but not E662/3A, localized to all tested gene promoters

B2: L637A: control mutation L637 in flexible loop between the PHD and BD (protein)
chain: B1 chain with L24A, A49E, A50E
modifications: left off: GST, N-terminal, kept
restoration of KAP1 target gene expression (WT and point mutants) [2]: restored KAP1 target gene expression
localization to KAP1 target gene promoters [3]: localized to all tested gene promoters
